Sampled rows, rich in hits. Any-hit rate of the full collection: about 1.8%.
CHRM5 PAM: potentiates acetylcholine response at human M5 receptor. actives 0.3% (n = 360,000). CHO-K1 hM5, Fluo-8 calcium, ACh EC20 PAM; 0% = ACh EC20, 100% = ACh EC100. P08912. activation, % at 3 µM;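 active = activation above the run cutoff, the mean activation of all test compounds plus 3 SD, cut at about 18% in these data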
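System: CHO-K1 cell line with stable human muscarinic M5 receptor expression | Also added: EC20 acetylcholine as agonist stimulus | Compound: One concentration, 3 µM final (nominal) | Timing: Fluo-8 loading 80 min at 37 °C plus 30 min room temperature | Measured by: Fluo-8 calcium dye fluorescence, kinetic read | Read-out basis: % activation, ACh-normalized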
CHRM4 antagonist: antagonists of human muscarinic M4 receptor (CHRM4); AID 624125; inhibition, % at 3 µM; actives 0.73% (n = 360,000); P08173; CHO-hM4 cells, ACh EC80, Fluo-8 calcium fluorescence;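 active = inhibition above its plate's cutoff, the mean inhibition of sample wells plus 3 SD, cut at about 27% in these data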;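 note: 0% = acetylcholine EC80 with DMSO and 100% = DMSO without agonist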
Target sequence (P08173 whole entry, looked up): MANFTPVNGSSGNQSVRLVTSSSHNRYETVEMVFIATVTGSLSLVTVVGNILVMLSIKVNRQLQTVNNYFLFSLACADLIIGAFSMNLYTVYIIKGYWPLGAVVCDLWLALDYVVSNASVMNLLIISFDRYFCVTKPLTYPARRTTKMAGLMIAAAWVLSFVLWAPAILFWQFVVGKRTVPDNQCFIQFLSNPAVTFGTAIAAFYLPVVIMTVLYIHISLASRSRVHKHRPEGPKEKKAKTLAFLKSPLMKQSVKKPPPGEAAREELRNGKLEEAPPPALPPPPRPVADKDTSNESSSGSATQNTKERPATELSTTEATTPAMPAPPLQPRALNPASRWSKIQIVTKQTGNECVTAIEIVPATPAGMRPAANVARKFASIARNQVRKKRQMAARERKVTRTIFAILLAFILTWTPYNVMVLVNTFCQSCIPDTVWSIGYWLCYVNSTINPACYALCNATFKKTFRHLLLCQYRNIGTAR
M5 antag: CHRM5 antagonism in calcium assay | CHO-hM5 cells, Fluo-8 calcium fluorescence, ACh EC80 | actives 0.59% (n = 360,000) | P08912 | inhibition, % at 3 µM | AID 624040;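 active = inhibition above a per-plate cutoff, the mean of that plate's test compounds plus 3 SD, cut at about 27% in these data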;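 note: 0% = acetylcholine EC80 with DMSO and 100% = DMSO without agonist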
CHRM4 PAM: positive allosteric modulators of human muscarinic M4 receptor. activation, % at 3 µM. actives 0.4% (n = 360,000). P08173. AID 624126. CHO-K1 hM4/Gqi5, Fluo-8 calcium fluorescence, ACh EC20; 0% = ACh EC20, 100% = maximal ACh;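 active = activation above its plate's cutoff, the mean activation of sample wells plus 3 SD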
M5 ag: agonists of human muscarinic M5 receptor (CHRM5); CHO-K1 hM5 cells, Fluo-8 calcium fluorescence; 0% DMSO wells, 100% maximal acetylcholine response; P08912; actives 0.19% (n = 360,000); activation, % at 3 µM; AID 624037;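 active = activation above the run's mean over test compounds plus 3 SD, cut at about 23% in these data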;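 note: signal is peak over basal fluorescence ratio across the kinetic read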
M4 ag: CHRM4 agonism in calcium assay; CHO-K1 hM4/Gqi5, Fluo-8 calcium fluorescence; vehicle 0%, full acetylcholine response 100%; activation, % at 3 µM; actives 0.14% (n = 360,000);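 active = activation above the run mean over all test wells plus 3 SD, cut at about 32% in these data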;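 note: peak over basal fluorescence ratio per well then scaled between controls; 0% = DMSO wells and 100% = acetylcholine at EC100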
* hit, by the source's call; ! = a repeat was not active.

SMILES | CHRM5 PAM | CHRM4 antagonist | M5 antag | CHRM4 PAM | M5 ag | M4 ag
O=C(CN1C(=O)c2ccccc2S1(=O)=O)NCc1ccccc1 | 4 | -3 | 4 | 2 | -3 | 1
O=c1[nH]c(C2CCN(S(=O)(=O)c3ccc(S(=O)(=O)NC4CC4)cc3)CC2)nc2c1nnn2Cc1ccc(F)cc1 | -2 | 18 | 11 | -20 | -5 | 2
O=c1cccc2n1Cc1cc3ccccc3nc1-2 | 0 | 2 | 11 | 26* | 4 | 3
COc1cc(OC)cc(C(=O)NC(C(=O)Nc2ccc3c(c2)OCO3)C(C)C)c1 (configuration not stated) | 5 | -4 | 7 | 0 | -4 | -1
Cc1[nH]c2ccc3c(ncn3CCC#N)c2c1C | 2 | 31* | 8 | 14 | 2 | 1
CCOc1ccc2nc(NC(=O)C34CC5CC(CC(NC(C)=O)(C5)C3)C4)sc2c1 | -4 | 1 | 3 | -2 | -2 | 4
COc1cc(/C=N/NC(=O)C2=NNC(=O)C2C)ccc1O (configuration not stated) | -3 | -4 | 6 | -1 | -1 | 1
CCC1CCCCN1C/C=C/c1ccccc1[N+](=O)[O-] (configuration not stated) | -21 | 54* | 55* | -32 | -11 | 1
CN(CC(=O)Nc1ccccc1Br)C(=O)CN(C)C1CCCCC1 | 1 | 1 | 11 | 9 | 0 | 1
O=[N+]([O-])c1cc(C(F)(F)F)cc([N+](=O)[O-])c1NCCNC(=S)Nc1cccc(F)c1 | -26 | 16 | 28* | -31 | 12 | 18
COc1c(C)cc(Br)cc1C(=O)Nc1ccc(Cc2ccncc2)cc1 | -19 | -4 | 10 | -13 | -12 | 4
O=C(CCCc1ccccc1)N=C1SC2CS(=O)(=O)CC2N1c1ccccc1F (configuration not stated) | 3 | -14 | -3 | 5 | 2 | 2
Cc1ccc(-c2noc(CNS(=O)(=O)c3ccccc3)n2)cc1 | -8 | 0 | 1 | -9 | -2 | 3
O=C(OCCN1CCCC1)C1(c2ccccc2)CCCC1 | -23 | 94* | 99* | -23 | -8 | 2
CCOC(=O)C1CCN(C(=O)COC(=O)/C=C/c2ccccc2)CC1 | 3 | -13 | -3 | 9 | 7 | 2
O=C(Nc1ccc(F)cc1)C(c1ccnc2ccccc12)N1CCN(C(=O)c2ccco2)CC1 (configuration not stated) | 4 | 3 | 6 | -1 | 4 | 4
C/C(CC(=O)Nc1cccnc1)=N\NC(=O)c1ccc([N+](=O)[O-])c(Cl)c1 | 1 | -10 | -11 | 6 | -1 | 0
CCC(C)(C)NC(=O)CN(CC1CCCO1)C(=O)CNS(=O)(=O)c1ccccc1 (configuration not stated) | 0 | 7 | 1 | 2 | -2 | 0
C[C@@H]1CN([C@@H](C)CO)C(=O)CCCn2nncc2CO[C@H]1CN(C)Cc1ccc(Oc2ccccc2)cc1 | -1 | 31* | 4 | -12 | -3 | 0
Cc1cc(N2CCN(C(=O)Oc3ccc([N+](=O)[O-])cc3)CC2)c2ccccc2n1 | -7 | 3 | 9 | -4 | -1 | 9
CC(=O)c1c(O)cc(C)n(-c2ccc(F)cc2)c1=O | 3 | 9 | 2 | -2 | -2 | 0
O=S(=O)(Nc1cccc2ncccc12)c1cccs1 | 1 | 37* | 20 | 1 | 0 | 3
O=C(c1cccc(Cl)c1)C1CCCN(C(=O)c2ccoc2)C1 (configuration not stated) | -18 | 1 | 39* | -6 | -4 | 12
Oc1ccc(N=C/C=C/c2cccc(Br)c2)cc1-c1nc2ccccc2s1 | -3 | -1 | 8 | 32* | 3 | 0
COc1ccc(CN(C(=O)CSc2nnc(-c3c[nH]c4ccccc34)o2)c2ccc(F)cc2)cc1OC | -26 | 41* | 21 | -12 | 5 | 19
SMILES | CHRM5 PAM | CHRM4 antagonist | M5 antag | CHRM4 PAM | M5 ag | M4 ag
C=CCSC1=C(C#N)C(c2ccccc2Cl)C(C(=O)c2cccs2)C(O)(C(F)(F)F)N1 (configuration not stated) | -18 | 1 | 27* | -8 | 0 | 11
Cc1ccc(CCNC(=O)CCn2ccc3cc(S(=O)(=O)N4CCCC4)ccc32)cc1 | 3 | -2 | 2 | -3 | -2 | 1
CC(Oc1ccc(Cl)cc1Cl)c1ccn[nH]1 (configuration not stated) | -1 | -8 | 4 | 2 | -7 | 2
O=C(NCC1CCCO1)c1cccs1 (configuration not stated) | 2 | 6 | -6 | 36* | 4 | 1
CN1CCc2cccc3c2[C@H]1Cc1ccc(O)c(O)c1-3 | -18 | 81*! | 27 | -19 | 0 | 3
CCC1=C(OC(=O)N(CC)CC)N2C(=O)OC(=NCCOC)[C@]2(Cc2ccccc2)[C@H]2C1=CC[C@H]1C(=O)NC(=O)[C@H]12 | 26* | -2 | -90 | 9 | 7 | 1
CNC(=S)N/N=C(\C)c1ccc(C)c(C)c1 | -2 | 27* | 6 | -1 | -2 | -1
CC(C)(C)NC(=O)C(c1ccccn1)N(C(=O)c1csnn1)C1CCCCC1 (configuration not stated) | 9 | 2 | -8 | 4 | 0 | 1
O=C1N[C@@H](c2ccccc2)COC(=O)[C@H](Cc2ccc(F)cc2)CC/C=C/C[C@H]1CC(=O)N(CCO)Cc1ccccc1 | -2 | -9 | 5 | -9 | 1 | 12
CCN(CC)c1ccc2c(-c3ccc(S(=O)(=O)O)cc3S(=O)(=O)[O-])c3ccc(=[N+](CC)CC)cc-3oc2c1 | -8 | 17 | 8 | -17 | 23 | 78*
O=C(NC(c1cccnc1)C(F)(F)F)c1cc(COc2ccc3c(c2)CCCC3)on1 (configuration not stated) | -10 | 20 | 29* | -5 | 5 | 10
Cc1ccc2c(c1C)NC(=O)C21N2CCCC2C(C(=O)c2ccc3ccccc3c2)C12C(=O)Nc1ccccc12 (configuration not stated) | 19* | 3 | 6 | 11 | 8 | 0
CC(C)CNC(=S)NNC(=O)CC(C)O (configuration not stated) | 18* | 5 | -1 | -5 | -2 | 0
COc1cc(/C=C2/CC/C(=C/c3ccc(O)c(OC)c3)C2=O)ccc1O | -21 | 9 | 36* | -18 | 25* | 16
O=C(Nc1ccc(-c2nc3ccccc3s2)c(O)c1)C1=COCCO1 | 3 | -24 | -12 | 9 | 1 | -2
O=C(CCl)N1N=C(c2ccco2)CC1c1ccco1 (configuration not stated) | 28* | -7 | 11 | 2 | 3 | 1
